According to ChEMBL document CHEMBL4004817, “Constituents of the Rhizomes of Boesenbergia pandurata and Their Antiausterity Activities against the PANC-1 Human Pancreatic Cancer Line” (J Nat Prod, 2017):
Activity calls are given as the source filed them. The calls are words filed in the database; no cut-off is given here.

Key:
PANC-1 [1] = assay: Antiausteritic activity against human PANC1 cells in nutrient-deprived medium measured after 24 hrs by WST8 assay; assay type: functional
Summary of the method: (§1)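 Human pancreatic cancer cells were seeded at 1.5 × 10^4/well in DMEM for 24 h at 37 °C under 5% CO2. After two PBS washes, cells received serially diluted samples in DMEM (nutrient-rich) or NDM (pH 7.4), with a control and blank on each plate. After 24 h, cells were washed and given DMEM with 10% WST-8 for 3 h, then A450 was read. Viability (mean of three wells) = (sample − blank)/(control − blank) × 100. For NDM, PC50 is the concentration killing 50% of cells preferentially. Arctigenin was the positive control.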

PANC-1 [2] = assay: Cytotoxicity against human PANC1 cells in DMEM measured after 24 hrs by WST8 assay; assay type: cell-based; details: panc-1, 24 h; summary of the method: as §1
PANC-1 [3] = assay: Antiausteritic activity against human PANC1 cells in nutrient-deprived medium assessed as changes in cell morphology by measuring increase in round appearance at 1.5 uM after 24 hrs by ethidium bromide/acridine orange staining based fluorescence imaging method; assay type: functional
Summary of the method: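 PANC-1 cells were seeded at 6 × 10^4/well in DMEM and held 24 h at 37 °C under 5% CO2. They were washed twice with PBS, then switched to NDM alone (control) or with compound at 1.5 μM for 24 h. EB/AO reagent was added for 5 min, and cells were imaged under fluorescence and phase contrast (20×). Green AO marks live cells; red EB marks dead cells.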

Q: `COc1cc(O)cc(O)c1C(=O)[C@@H]1[C@H](/C=C/C(C)(C)OC)C(C)=CC[C@H]1c1ccccc1` was tested. Which PC50 (PANC-1 [1]) did it give?
A: Its PC50 is 10.5 µM.

Q: And the Activity (PANC-1 [2])?
A: The Activity was “Non-Toxic”.

Q: Which results are given for `COc1cc(O)cc(O)c1C(=O)[C@@H]1CC=C(C)[C@H](CC=C(C)C)[C@H]1c1ccccc1`?
A: PC50 (PANC-1 [1]): 7.4 µM; Activity (PANC-1 [2]): Non-Toxic

Q: For `COc1cc(O)c(C(=O)[C@@H]2[C@@H](CC=C(C)C)C(C)=CC[C@H]2c2ccccc2)c(O)c1`, which PC50 (PANC-1 [1]) is on record?
A: The PC50 was 7.2 µM.

Q: And the Activity (PANC-1 [2])?
A: Its Activity is “Non-Toxic”.

Q: With `COc1cc(C[C@H]2C(=O)OC[C@@H]2Cc2ccc(OC)c(OC)c2)ccc1O` [ARCTIGENIN] as the compound, how does the PC50 (PANC-1 [1]) read?
A: The PC50 was 0.83 µM.

Q: How did the PC50 (PANC-1 [1]) turn out when `COc1cc(O)c(C(=O)[C@@H]2[C@H](/C=C/C(C)(C)O)C(C)=CC[C@H]2c2ccccc2)c(O)c1` was run?
A: Its PC50 is 6.6 µM.

Q: What about the Activity (PANC-1 [2]) of the same compound?
A: Its Activity is “Non-Toxic”.

Q: Which PC50 (PANC-1 [1]) does the source give for `COc1cc(O)c(C(=O)[C@@H]2CC=C(C)[C@H](CC=C(C)C)[C@H]2c2ccccc2)c(O)c1` here?
A: Its PC50 is 7.8 µM.

Q: And the Activity (PANC-1 [2])?
A: The Activity was “Non-Toxic”.

Q: What does the source list for `COc1cc(O)c(C(=O)[C@@H]2[C@H](CC=C(C)C)C(C)=CC[C@H]2c2ccccc2)c(O)c1` [PANDURATIN A]?
A: PC50 (PANC-1 [1]): 7.8 µM; Activity (PANC-1 [2]): Non-Toxic

Q: With `COc1cc(O)cc(O)c1C(=O)[C@@H]1CC=C(C)[C@@H](CC=C(C)C)[C@H]1c1ccccc1` as the compound, how does the PC50 (PANC-1 [1]) read?
A: The PC50 was 1 µM.

Q: What about the Activity (PANC-1 [2]) of the same compound?
A: Its Activity is “Non-Toxic”.

Q: Which PC50 (PANC-1 [1]) does the source give for `CC(C)=CC[C@H]1C(C)=CC[C@@H](c2ccccc2)[C@@H]1C(=O)c1c(O)cc(O)cc1O` here?
A: Its PC50 is 5.8 µM.

Q: And the Activity (PANC-1 [2])?
A: The Activity was “Non-Toxic”.

Q: Which PC50 (PANC-1 [1]) does the source give for `COc1cc(O)cc(O)c1C(=O)[C@@H]1[C@H](CC=C(C)C)C(C)=CC[C@H]1c1ccccc1` here?
A: Its PC50 is 2.8 µM.

Q: What about the Activity (PANC-1 [2]) of the same compound?
A: Its Activity is “Non-Toxic”.

Q: With `COc1cc(O)c(C(=O)[C@@H]2CC=C(CCC=C(C)C)C[C@H]2c2ccccc2)c(O)c1` as the compound, how does the Activity (PANC-1 [3]) read?
A: The Activity was “Active”.

Q: And the PC50 (PANC-1 [1])?
A: The PC50 was 0.84 µM.

Q: What about the Activity (PANC-1 [2]) of the same compound?
A: The Activity was “Non-Toxic”.

Q: What does the source list for `COc1cc(O)c(C(=O)[C@@H]2CC=C(C)[C@@H](CC=C(C)C)[C@H]2c2ccccc2)c(O)c1` [(-)-NICOLAIOIDESIN B]?
A: PC50 (PANC-1 [1]): 2.1 µM; Activity (PANC-1 [2]): Non-Toxic

Q: With `C=C(C)C(O)C[C@@H]1C(C)=CC[C@@H](c2ccccc2)[C@@H]1C(=O)c1c(O)cc(OC)cc1O` (some centres not stated) as the compound, how does the PC50 (PANC-1 [1]) read?
A: The PC50 was 18.1 µM.

Q: What about the Activity (PANC-1 [2]) of the same compound?
A: Its Activity is “Non-Toxic”.

Q: How did the PC50 (PANC-1 [1]) turn out when `COc1cc(O)c(C(=O)[C@@H]2CC=C(C)[C@@H](/C=C/C(C)(C)O)[C@H]2c2ccccc2)c(O)c1` was run?
A: Its PC50 is 3.3 µM.

Q: And the Activity (PANC-1 [2])?
A: The Activity was “Non-Toxic”.

Q: With `CC(C)=CC[C@@H]1C(C)=CC[C@@H](c2ccccc2)[C@@H]1C(=O)c1c(O)cc(O)cc1O` [4-HYDROXYPANDURATIN A] as the compound, how does the PC50 (PANC-1 [1]) read?
A: The PC50 was 3.1 µM.

Q: What about the Activity (PANC-1 [2]) of the same compound?
A: Its Activity is “Non-Toxic”.

Q: Which PC50 (PANC-1 [1]) does the source give for `COc1cc(O)c(C(=O)[C@@H]2[C@H](C/C=C(\C)CO)C(C)=CC[C@H]2c2ccccc2)c(O)c1` here?
A: Its PC50 is 6.3 µM.

Q: And the Activity (PANC-1 [2])?
A: Its Activity is “Non-Toxic”.
